UBC9 SUMO inh: inhibitors of in vitro SUMOylation cascade, primary screen, biochemical, HTRF, uHTS | SUMO-conjugating enzyme UBC9 (Homo sapiens), P63279 | HTRF SUMOylation assay, SAE1/SAE2 + UBC9 | inhibition, % at 35 µM | 290,000 compounds, 0.36% hits; in the data active means inhibition above about 50%, passing the limit was not always enough
Target sequence (P63279 whole entry, looked up): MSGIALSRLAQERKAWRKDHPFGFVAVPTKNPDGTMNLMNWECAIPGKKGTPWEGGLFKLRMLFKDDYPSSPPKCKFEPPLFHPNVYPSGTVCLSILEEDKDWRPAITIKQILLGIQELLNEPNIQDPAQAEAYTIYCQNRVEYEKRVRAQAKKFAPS
Scp1 inh: Scp-1 phosphatase inhibitors, primary screen, biochemical, colorimetric, uHTS. inhibition, % at 20 µM. Recombinant Scp1, phosphopeptide, malachite green phosphate absorbance. AID 493091, 2011. 340,000 compounds, 0.88% hits;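 active means inhibition above about 50% at 20 µM, limit read from the data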
Target sequence (Q9GZU7 76-261 limits assumed): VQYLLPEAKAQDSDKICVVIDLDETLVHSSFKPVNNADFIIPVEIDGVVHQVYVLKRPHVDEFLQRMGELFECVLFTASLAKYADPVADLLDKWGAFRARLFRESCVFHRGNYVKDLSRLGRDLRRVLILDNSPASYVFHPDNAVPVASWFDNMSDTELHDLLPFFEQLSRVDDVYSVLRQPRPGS
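Material – SCP-1 phosphatase catalytic domain, residues 76-261 · Buffer or medium – Acidic Tris acetate buffer with magnesium and detergent · Also added – Phospho 17-mer peptide substrate · Compound – single 20 µM dose, 1% DMSO · Times – 45 min room-temperature reaction, 5 min colour, 30 min stabiliser · Technique – Phosphate-binding colour reagent, absorbance read at 630 nm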
STEP inh: STEP phosphatase inhibitors, primary screen, biochemical, fluorescence intensity, uHTS; Tyrosine-protein phosphatase non-receptor type 5 (Homo sapiens), P54829; recombinant STEP, OMFP fluorogenic substrate; inhibition, % at 20 µM; 360,000 compounds, 0.25% hits; AID 588621, 2011;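 active means inhibition at 20 µM, scaled per plate between control wells, above about 37%, limit read from the data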
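System: STEP (striatal-enriched tyrosine phosphatase) enzyme, cell-free; medium: Bis-Tris pH 6.0 buffer with DTT, detergent; dosing: 20 µM, 1% DMSO; times: reaction 20 min, ambient temperature; detection: fluorescence, 480/540 nm; read-out basis: normalized % inhibition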
SUMO1-SIM PPI: modulators of SUMO1 protein-protein interactions, primary screen, biochemical, uHTS. SUMO1 binding to a labelled peptide, TR-FRET, 1 h. inhibition, % at 20 µM. 360,000 compounds, 0.33% hits. AID 602429, 2012; in the data active means inhibition above about 37%
Target sequence (P63165 whole entry, looked up): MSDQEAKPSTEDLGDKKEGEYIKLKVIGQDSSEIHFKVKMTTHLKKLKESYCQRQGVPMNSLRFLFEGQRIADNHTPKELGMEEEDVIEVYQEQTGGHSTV
DNMT1 inh: human DNMT1 methyltransferase inhibitors, primary screen, biochemical, molecular beacon, fluorescence, HinP1I cleavage, uHTS; 360,000 compounds, 0.83% hits; inhibition (reported as % activation of signal), % at 10 µM; DNA (cytosine-5)-methyltransferase 1 (Homo sapiens), P26358; in the data active means inhibition above about 50%
LMPTP block: LMPTP phosphatase inhibitors, primary screen, biochemical, fluorescence intensity, uHTS. Low molecular weight phosphotyrosine protein phosphatase (Homo sapiens), P24666. recombinant LMPTP-A, OMFP fluorogenic substrate. inhibition, % at 20 µM. 360,000 compounds, 0.22% hits. AID 651560, 2012;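 active means compounds that cut the enzyme signal by at least half of the control window in the single-dose screen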
Target sequence (P24666 whole entry, looked up): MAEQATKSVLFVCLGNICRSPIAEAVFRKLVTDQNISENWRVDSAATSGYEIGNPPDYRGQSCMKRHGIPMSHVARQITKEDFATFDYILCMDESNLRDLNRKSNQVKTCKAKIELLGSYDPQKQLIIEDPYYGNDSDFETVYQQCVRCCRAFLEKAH
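Buffer or medium: Bis-Tris pH 6.0, DTT, detergent; Assay system: LMPTP-A enzyme; Quantity: 0.625 nM enzyme; Detection: endpoint fluorescence intensity; Times: 50 min dark incubation at room temperature; Controls: substrate-only low control, DMSO enzyme-plus-substrate high control; Doses: single 20 µM dose; Read-out: percent inhibition versus substrate-only and uninhibited controls; Reagent: 400 µM OMFP.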
Scp-1 conf: Scp-1 phosphatase inhibitors, retest, confirmation, biochemical, colorimetric, single concentration. recombinant SCP-1 catalytic domain, phosphate release, malachite green absorbance. 2,500 compounds, 61% hits. inhibition, % at 20 µM. shares compounds with Scp1 inh
MG interference: colorimetric readout interference by compounds, confirmation, artefact control for Scp-1 inhibitor project, biochemical, single concentration; 2,500 tested, under 10 active; Colorimetric interference counterscreen, malachite green absorbance 630 nm; apparent inhibition (interference), % at 20 µM; AID 540313, 2011; shares compounds with Scp1 inh;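 further: compounds added after enzyme reaction finished so only phosphate colour detection is probed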
Scp-1 Tm shift: Scp-1 binding by thermal shift, confirmation, orthogonal assay for Scp-1 inhibitor project, biophysical, differential scanning fluorimetry; 1,500 compounds, 25% hits; shares compounds with Scp1 inh; AID 540329, 2011; thermal shift relative to vanadate control, % at 40 µM; Recombinant SCP1, Sypro Orange thermal shift Tm;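 active means substances whose mean melting-temperature shift, as a percentage of the reference inhibitor's shift, reaches about 5.3%, limit read from the data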
Beacon interf DR: spectral interference with molecular beacon fluorescence, dose response, artefact control for DNMT1 inhibitor project, biochemical, fluorescent molecular beacon; AID 602382, 2012; 200 tested, under 10 active; spectral interference counter-screen; shares compounds with DNMT1 inh; IC50, µM; call rule not given here
DNMT1 confirm: DNMT1 methyltransferase inhibitor retest, confirmation, biochemical, molecular beacon, fluorescence, single concentration; shares compounds with DNMT1 inh; DNMT1 molecular beacon HinP1I cleavage; inhibition, % at 10 µM; 2,300 compounds, 8% hits; AID 602385, 2012;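 active means average inhibition of at least 30% in the single-concentration confirmation test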
DNMT1 interf: counter-screen for DNMT1 inhibitors: spectral interference; 2,300 compounds, 1% hits; shares compounds with DNMT1 inh; DNMT1 molecular beacon spectral interference counterscreen, fluorescence 485/520; activation (fluorescence interference), % at 10 µM;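 active means activation of at least 30% at 10 µM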;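 further: DNMT1 catalytic domain with a HinP1I cleavage step and a FAM/dabcyl DNA beacon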
Each line names hits and unclear results; the compound was inactive in the other large screens (follow-up assays come after a bar, where shown); ! = a repeat was not active. Rows were chosen to be rich in hits. Some 1.9% of all compounds tested hit in one or more screens of this group.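 How the source made its calls, unless noted: active means inhibition of at least 30% at 20 µM; inactive means the rest.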

O=C(COC(=O)c1nc(Cl)ccc1Cl)NNC(=O)c1cccs1	none (no result: UBC9 SUMO inh)
O=C(Nc1ccc(Cl)cc1F)C1CC1	none
CSc1nc(SCCO)c2sc3nc(-c4ccco4)c4c(c3c2n1)CC(C)(C)OC4	Scp1 inh 79, SUMO1-SIM PPI 60, DNMT1 inh 98 | Scp-1 conf 43 | MG interference inactive | Scp-1 Tm shift 7.4 | DNMT1 confirm inactive | DNMT1 interf inactive
COc1ccc(S(=O)(=O)NCc2ccncc2)cc1OC	none
COc1ccc(NC(=O)/C(C#N)=C\c2ccc(Br)o2)cc1	Scp1 inh 93.7, DNMT1 inh 78.6 | Scp-1 conf 58.2 | MG interference inactive | Scp-1 Tm shift inactive | DNMT1 confirm inactive | DNMT1 interf inactive
Cc1ccc(S(=O)(=O)N2Cc3ccccc3CC2C(=O)Nc2ccc3c(c2)OCO3)cc1 (stereo not drawn)	Scp1 inh 70.0, DNMT1 inh 66.5 | Scp-1 conf 56.6 | MG interference inactive | Scp-1 Tm shift inactive | DNMT1 confirm inactive | DNMT1 interf inactive
Cc1ccc(Cl)cc1N1CCN(C(=O)CSc2ccsc2[N+](=O)[O-])CC1	Scp1 inh 55.4, DNMT1 inh 62.6 | Scp-1 conf 68.1 | MG interference inactive | Scp-1 Tm shift 8.1 | DNMT1 confirm inactive | DNMT1 interf inactive
O=C(NCC[C@@H]1CC[C@@H](NS(=O)(=O)Cc2ccccc2)[C@@H](CO)O1)C1CC1	none (no result: UBC9 SUMO inh, Scp1 inh, STEP inh, DNMT1 inh)
O=C(COC(=O)C1CCN(S(=O)(=O)c2cc([N+](=O)[O-])ccc2Cl)CC1)Nc1ncc(Cl)cc1Cl	Scp1 inh 68, DNMT1 inh 86 | Scp-1 conf 58 | MG interference inactive | Scp-1 Tm shift 14 | DNMT1 confirm inactive | DNMT1 interf inactive
C[C@H]1CN(c2ccccc2)C(=O)[C@@H]1CC(=O)Nc1ccc(Br)cc1	none (no result: UBC9 SUMO inh, Scp1 inh)
CC(=O)OCC1=C(C(=O)O)N2C(=O)C(NC(=O)c3ccc(COc4cccc(Cl)c4Cl)o3)C2SC1 (stereo not drawn)	Scp1 inh 53, DNMT1 inh 88 | Scp-1 conf 66 | MG interference inactive | Scp-1 Tm shift inactive | Beacon interf DR inactive | DNMT1 confirm 41 | DNMT1 interf inactive
O=C(COC(=O)c1cccc(S(=O)(=O)N2CCN(c3ccccc3)CC2)c1)NCc1ccco1	Scp1 inh 66.1, DNMT1 inh 68.5 | Scp-1 conf 58.2 | MG interference inactive | Scp-1 Tm shift inactive | DNMT1 confirm inactive | DNMT1 interf inactive
Cc1cccn2c(=O)c3cc(C#N)c(=NC(=O)c4ccco4)n(Cc4ccco4)c3nc12	Scp1 inh 76, DNMT1 inh 61 | Scp-1 conf 36 | MG interference inactive | Scp-1 Tm shift 10.0 | DNMT1 confirm inactive | DNMT1 interf inactive
CC(=S)/C=C1\Sc2ccccc2N1C	none
O=C(CSc1nnc(Nc2ccccc2F)s1)NCc1ccco1	Scp1 inh 82.8, DNMT1 inh 76.2 | Scp-1 conf 62.9 | MG interference inactive | Scp-1 Tm shift inactive | DNMT1 confirm inactive | DNMT1 interf inactive
CCc1cccc(NC(=O)CCS(=O)(=O)c2ccc(Br)cc2)c1	Scp1 inh 86.2, DNMT1 inh 87.6 | Scp-1 conf 64.8 | MG interference inactive | Scp-1 Tm shift inactive | DNMT1 confirm inactive | DNMT1 interf inactive
O=C(NCCCN1CCCC1=O)Nc1ccccc1F	none | Scp-1 conf inactive | MG interference inactive
O=C1CCCN1CC(O)CS(=O)(=O)Cc1ccc(Cl)c(Cl)c1 (stereo not drawn)	none
Cn1c(SCC(=O)NC2CCCC2)nnc1-c1ccncc1	none
Cn1cccc1CC(=O)N/N=C/C=C/c1ccco1	UBC9 SUMO inh 80, Scp1 inh 69, DNMT1 inh 96 | Scp-1 conf 40 | MG interference inactive | Scp-1 Tm shift inactive | DNMT1 confirm inactive | DNMT1 interf inactive
Cc1ccc(C(=O)O)cc1-c1ccc(/C=C2/NC(=O)N(c3ccccc3)C2=O)o1	Scp1 inh 63.0, DNMT1 inh 92.2 | Scp-1 conf 67.9 | MG interference inactive | Scp-1 Tm shift 12.6 | Beacon interf DR inactive | DNMT1 confirm 34.1 | DNMT1 interf inactive
CCOC(=O)C1=C(O)/C(=C/c2ccc(CNC(=O)C(=O)Nc3ccc(C)cc3)o2)N=C1C	Scp1 inh 69, DNMT1 inh 90 | Scp-1 conf inactive | MG interference inactive | DNMT1 confirm inactive | DNMT1 interf inactive
COc1cc(/C=C/C(=O)O)cc(S(=O)(=O)Nc2ccccc2Cl)c1OC	none
O=C(CCS(=O)(=O)c1ccc(Br)cc1)NCCc1ccccc1	Scp1 inh 88.0, DNMT1 inh 83.7 | Scp-1 conf 62.3 | MG interference inactive | Scp-1 Tm shift inactive | DNMT1 confirm inactive | DNMT1 interf inactive

High-throughput results (PubChem BioAssay)
